Only a selection was taken, and hits are over-represented in it overall.
Fibroblast inh = blocks proliferation of human lung fibroblasts; viability, % at 10 µM; actives 1.1% (n = 85,000); LL 47 human lung fibroblast viability, ATP luminescence; stronger effect = lower value; AID 719;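 active = viability at or below 50% in the single dose screen; inactive = viability above 50%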;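 also: compound exposure lasted 72 h before the ATP readout; 100% = median luminescence of untreated cell-only wells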
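Benchmarks: Cell-only wells, no compound | Test system: LL 47 human lung fibroblasts, passage 12 or lower | Input: 1,150 cells/well | Measured by: CellTiter-Glo luminescence measuring cellular ATP | Medium: IMEM, 15% FBS supplement | Schedule: Overnight attachment after seeding, then 72 h compound exposure at 37 °C | Doses: Compound addition at 0.1% DMSO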
HUVEC inhibit = inhibitors of human endothelial cell proliferation | AID 648 | actives 1.1% (n = 86,000) | HUVEC proliferation, CellTiter-Glo luminescence, 72 h; stronger effect = lower value | viability, % at 10 µM (by protocol);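 active = viability at or below 30%; inactive = viability above 30%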;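 also: 100% = median luminescence of DMSO-only cell control wells on each plate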
HCT116 PTEN-null = growth suppressors of cells with PTEN tumor suppressor deletion | HCT116 PTEN-null viability, CellTiter-Glo, 60 h; stronger effect = lower value | viability, % at 10 µM | actives 1.2% (n = 140,000) | AID 827;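 active = viability at or below a set limit, 4 SD under the median of all tested compounds, cut at about 3.7% in these data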;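 also: PTEN knockout HCT116 line with beta catenin targeted HCT116 as companion control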
H69AR inhibit = growth inhibitors of human H69AR lung tumor cells; H69AR lung tumor viability, ATP luminescence, 72 h; stronger effect = lower value; actives 6% (n = 85,000); viability, % at 10 µM; AID 598;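 active = viability at or below 40%; inactive = viability above 40%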;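 also: multidrug resistant small cell line overexpressing MRP-1 efflux transporter; 100% = mean luminescence of untreated control wells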
HCT116 bCat-KO = beta-catenin-lacking colon tumor cell growth suppression. HCT116 beta-catenin knockout viability, CellTiter-Glo, 60 h; stronger effect = lower value. viability, % at 10 µM. actives 1.5% (n = 140,000). AID 818;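 active = viability at or under a set limit, the compound median less 4 SD, cut at about 6% in these data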;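 also: 0% = Hyamine 1622 control at 20 µM and 100% = untreated cell control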
An asterisk follows results filed as active; . = no result shown.

SMILES	Fibroblast inh	HUVEC inhibit	HCT116 PTEN-null	H69AR inhibit	HCT116 bCat-KO
Cc1cc(S(=O)(=O)N2CCN(Cc3ccccc3)CC2)c(C)s1	88	92	90	92	92
CC(=O)Nc1ccc(S(=O)(=O)Nc2c(C)nn(-c3ccccc3)c2C)cc1	88	91	74	49	80
O=C(COC(=O)c1cc(-c2cccs2)nc2ccccc12)NCc1ccco1	103	92	104	89	97
O=C(O)CCNC(=O)c1ccccc1	106	101	101	88	93
c1ccc2c(-c3ccncc3)c[nH]c2c1	106	82	93	85	94
COc1ccc(-c2nnc(NC(=O)c3cc(Cl)ccc3Cl)o2)cc1	76	50	22	30*	29
COc1ccc(-c2nnn(CC(=O)NCc3ccccc3)n2)cc1OC	92	99	86	95	86
CCN(CC)S(=O)(=O)c1cccc(C(=O)Nc2cc(C)cc(C)c2)c1	100	82	85	32*	83
O=C(Nc1nnc(-c2ccccc2Cl)o1)c1ccc(S(=O)(=O)N2CCCCCC2)cc1	60	3.0*	13	31*	18
COC(=O)c1cc(=O)n(CCc2ccccc2F)c(=Nc2ccc(F)c(Cl)c2)s1	16*	8.9*	11	1.5*	8
O=C(NCc1ccncc1)Nc1ccc(Cl)cc1Cl	90	97	75	98	79
Oc1ccc(Nc2nc3ccccc3nc2Nc2ccc(O)cc2)cc1	4.0*	32	1.6*	2.3*	1.8*
COC(=O)c1[nH]c2ccc(Cl)cc2c1NC(=O)CN1CCC(C(N)=O)CC1	98	88	95	71	92
C=CCn1c(SCc2csc(C)n2)nc2sc3c(c2c1=O)CCC(C)C3 (stereo not drawn)	88	87	55	31*	58
COC(=O)c1nnn(-c2nc(N3CCCCC3)nc(N3CCCCC3)n2)c1C	110	107	.	96	.
Cc1cc(N2CCC(C)CC2)nc(-n2nc(C)cc2C)n1	93	121	49	1.7*	37
OCCCNc1nc(-c2ccc(Cl)cc2)nnc1-c1ccccc1	.	.	87	.	91
CCn1cc(C(=O)Nc2nncs2)c(=O)c2cc(F)c(N3CCN(C(=O)c4ccco4)CC3)cc21	106	80	.	72	.
COC(=O)c1cc(NC(=O)CN(c2cccc(OC)c2)S(=O)(=O)c2ccccc2)ccc1Cl	.	.	57	.	70
CCC(C)n1c(-c2cccs2)nc2nc3ccccc3nc21 (stereo not drawn)	95	99	77	80	80
N#Cc1c(NC(=O)CSc2ncn[nH]2)sc2c1CCCCC2	79	79	85	28*	84
Cc1ccc(S(=O)(=O)N2CCN(CC(=O)Nc3ccc4c(c3)CCC4)CC2)cc1C	.	.	77	.	80
CCOc1ccccc1Nc1ncnc2ccccc12	99	107	94	99	100
CCCC(=O)Nc1ccc2c(c1)nc(CN1CCCC1)n2C	100	98	108	98	97
Cc1ccc(OCC(=O)N/N=C/c2cccn2C)cc1	105	97	98	103	97
SMILES	Fibroblast inh	HUVEC inhibit	HCT116 PTEN-null	H69AR inhibit	HCT116 bCat-KO
CCCn1nnc(NC(=O)c2cccc(OCC(C)C)c2)n1	104	81	103	38*	98
Cc1nn(-c2ccccc2)c2nc(-c3ccncc3)cc(C(=O)NCc3ccco3)c12	92	70	54	31*	60
O=C(Nc1ccc(Cl)c(Cl)c1)C1=Cc2ccccc2OC1	92	35	2.6*	16*	2.6*
CC(=O)Nc1cccc(C(=O)/C=C/c2cccs2)c1	.	.	1.6*	.	1.5*
Cc1ccc(Sc2ccc(/C=N/O)cc2[N+](=O)[O-])cc1	73	76	83	1.1*	77
C/C=C(\C)c1nnc(NC(=O)OCC)s1	99	88	100	91	101
Nc1c(Cl)ncnc1N1CCOCC1	.	.	94	.	98
CCc1nn(C(C)C(=O)NCCN2CCN(c3cccc(C)c3C)CC2)c(=O)c2cc3occc3n12 (stereo not drawn)	.	.	5	.	2.5*
Cc1[nH]n(-c2ccccc2)c(=O)c1/C=N/O	.	.	100	.	106
Cc1ccc(C(C)C)c(OCC(=O)Nc2ccc3c(c2)nc(CN2CCCC2)n3C)c1	91	25*	2.5*	81	3.4*

Assay outcomes: PubChem BioAssay, SRMLSC
